Results from ChEMBL document CHEMBL5042548, “Multiparameter Optimization of Oxidative Phosphorylation Inhibitors for the Treatment of Pancreatic Cancer” (J Med Chem, 2022).
Calls of active or inactive are those of the source. The rule behind the calls is not given here.

Legend:
MIA PaCa-2 [1] = assay: Cytotoxicity against human MIA PaCa-2 cells assessed as inhibition of cell growth incubated for overnight in galactose-containing medium followed by compound addition and measured after 3 days by MTT assay; assay type: functional, cell-based; settings: MIA PaCa-2, 72 h
Outline: (§1)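 MIA PaCa-2 3-day MTT in glucose medium (RPMI 1640 + 10% FBS) or galactose medium (glucose-free RPMI + 10 mM galactose + 10% FBS). Galactose wells are seeded at 8000 cells/well. MTT read-out is at 570 nm after DMSO solubilization. IC50 is by nonlinear regression; ≥3 independent experiments.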

MIA PaCa-2 [2] = assay: Cytotoxicity against human MIA PaCa-2 cells assessed as inhibition of cell growth incubated for overnight in glucose-containing medium followed by compound addition and measured after 3 days by MTT assay; assay type: functional, cell-based; settings: MIA PaCa-2, 72 h; outline: as §1
BXPC-3 = assay: Cytotoxicity against human BXPC-3 cells assessed as inhibition of cell growth incubated for overnight in glucose-containing medium followed by compound addition and measured after 7 days by MTT assay; assay type: functional, cell-based; settings: BXPC-3, 168 h
Outline: (§2)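 7-day MTT in glucose medium (RPMI 1640 + 10% FBS). Seeding is 200 cells/well for MIA PaCa-2 and 300 cells/well for BxPC-3, overnight at 37 °C, 5% CO2, before compound. MTT 3 mg/mL is added for 4 h, then DMSO, and absorbance is read at 570 nm. IC50 is by nonlinear regression; ≥3 independent experiments.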

MIA PaCa-2 [3] = assay: Cytotoxicity against human MIA PaCa-2 cells assessed as inhibition of cell growth incubated for overnight in glucose-containing medium followed by compound addition and measured after 7 days by MTT assay; assay type: functional, cell-based; settings: MIA PaCa-2, 168 h; outline: as §2
[4] = Metabolic stability in mouse liver microsomes assessed as half life at 10 uM measured up to 60 mins in presence of NADPH by LC-MS/MS analysis; assay type: ADME, Microsome; settings: for half-life at 10 µM: liver microsomes; for t1/2: microsomes, 1 h, 10 µM
[5] = Toxicity in C57BL/6 mouse allografted with mouse Panc02 cells assessed as drug tolerability at 15 mg/kg, ip administered once a day for 28 days; assay type: organism-based; settings: in vivo, 672 h, time 28 day
[6] = Inhibition of oxidative phosphorylation in human MIA PaCa-2 cells assessed as reduction in ATP production incubated for 24 hrs in galactose-containing medium by celltiter-glo luminescence cell viability assay; assay type: functional, cell-based; settings: MIA PaCa-2, 24 h
Outline: (§3)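 MIA PaCa-2 cells are seeded at 10000 cells/well in glucose RPMI + 10% FBS or in glucose-free RPMI + 10 mM galactose + 10% FBS. Total ATP is measured by CellTiter-Glo luminescence 24 h after compound. IC50 is by nonlinear regression; ≥3 independent experiments.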

[7] = Metabolic stability in human liver microsomes assessed as half life at 10 uM measured up to 60 mins in presence of NADPH by LC-MS/MS analysis; assay type: ADME, Microsome; settings: for half-life at 10 µM: liver microsomes; for t1/2: microsomes, 1 h, 10 µM
[8] = Toxicity in C57BL/6 mouse allografted with mouse Panc02 cells assessed as body weight loss at 15 mg/kg, ip administered once a day for 28 days and measured twice per week; assay type: organism-based; settings: in vivo, 672 h, time 28 day
Outline: (§4)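 Female C57BL/6 mice, 6-10 weeks old, get 5×10^6 Pan02 cells s.c. in the right flank and are randomized at ~100 mm3 (n = 5/group). Dosing is daily for 28 days. Vehicle is 10% DMSO/50% PG/40% saline, except 15 mg/kg uses 10% DMSO/60% PG/30% saline. Caliper volume (length×width²)/2 and body weight are recorded twice weekly.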

[9] = Inhibition of oxidative phosphorylation in human MIA PaCa-2 cells assessed as reduction in ATP production incubated for 24 hrs in glucose-containing medium by celltiter-glo luminescence cell viability assay; assay type: functional, cell-based; settings: MIA PaCa-2, 24 h; outline: as §3
[10] = Toxicity in C57BL/6 mouse allografted with mouse Panc02 cells assessed as drug tolerability at 2.5 mg/kg, ip administered once a day for 28 days; assay type: organism-based; settings: in vivo, 672 h, time 28 day
[11] = Toxicity in C57BL/6 mouse allografted with mouse Panc02 cells assessed as body weight loss at 2.5 mg/kg, ip administered once a day for 28 days and measured twice per week; assay type: organism-based; settings: in vivo, 672 h, time 28 day; outline: as §4
Panc02 = assay: Antitumor activity against mouse Panc02 cells allografted in C57BL/6 mouse syngeneic model assessed as tumor growth inhibition at 2.5 mg/kg, ip administered once daily for 28 days and measured twice per week; assay type: functional, organism-based; settings: time 28.0 day; outline: as §4
[12] = Toxicity in C57BL/6 mouse allografted with mouse Panc02 cells assessed as body weight loss at 7.5 mg/kg, ip administered once a day for 28 days and measured twice per week; assay type: organism-based; settings: in vivo, 672 h, time 28 day; outline: as §4
[13] = Toxicity in C57BL/6 mouse allografted with mouse Panc02 cells assessed as drug tolerability at 7.5 mg/kg, ip administered once a day for 28 days; assay type: organism-based; settings: in vivo, 672 h, time 28 day

SMILES | IC50 (MIA PaCa-2 [1]) [nM] | IC50 (MIA PaCa-2 [2]) [µM] | IC50 (BXPC-3) [nM] | IC50 (MIA PaCa-2 [3]) [nM] | also measured
CCN(CC)S(=O)(=O)c1ccc(S(=O)(=O)N2CCC[C@@H](C(=O)N[C@H]3CCOC3)C2)cc1 | 290 | > 10 | 5270 | 1670 | 
O=C([C@@H]1CCCN(S(=O)(=O)c2ccc(S(=O)(=O)N3CC[C@@H](O)C3)cc2)C1)N1CCC(F)(F)CC1 | 135 | > 3 | 330 | 210 | half-life at 10 µM [4]: 26.2 min; Activity [5]: Non-Toxic; IC50 [6]: 123 nM; half-life at 10 µM [7]: 31 min; Activity [8]: Non-Toxic; IC50 [9]: > 3000 nM
CC(C)CS(=O)(=O)c1ccc(S(=O)(=O)N2CCC[C@@H](C(=O)N3CCC(F)(F)CC3)C2)cc1 |  |  | 311 | 80 | 
CCP(=O)(CC)c1ccc(S(=O)(=O)N2CCC[C@@H](C(=O)N3CCC(F)(F)CC3)C2)cc1 |  |  | > 30000 | 21500 | 
O=C([C@@H]1CCCN(S(=O)(=O)c2ccc(S(=O)(=O)C3COC3)cc2)C1)N1CCC(F)(F)CC1 |  |  | 361 | 110 | 
CCN(CC)S(=O)(=O)c1ccc(S(=O)(=O)N2CCC[C@@H](C(=O)N3CCS(=O)(=O)CC3)C2)cc1 | 220 | > 10 | 4430 | 900 | 
CCN(CC)S(=O)(=O)c1ccc(S(=O)(=O)N2CCC[C@@H](C(=O)N3CCC(C(F)F)CC3)C2)cc1 | 140 | > 10 | 450 | 420 | 
O=C([C@@H]1CCCN(S(=O)(=O)c2ccc(S(=O)(=O)C3CCC3)cc2)C1)N1CCC(F)(F)CC1 | 12.6 | > 3 | 78 | 9 | Activity [10]: Non-Toxic; half-life at 10 µM [4]: 44 min; IC50 [6]: 15.8 nM; half-life at 10 µM [7]: > 60 min; Activity [11]: Non-Toxic; Activity (Panc02): Active; IC50 [9]: > 3000 nM
CCN(CC)S(=O)(=O)c1ccc(S(=O)(=O)N2CCC[C@@H](C(=O)N3CCC(F)(F)CC3)C2)cc1 | 19 | > 10 | 120 | 16 | t1/2 [4]: 2.6 min; IC50 [6]: 21.3 nM; half-life at 10 µM [7]: 2.74 min; IC50 [9]: > 3000 nM
CCN(CC)S(=O)(=O)c1ccc(S(=O)(=O)N2CCC[C@@H](C(=O)N3CCC(COC)CC3)C2)cc1 | 50 | > 10 | 1360 | 250 | 
O=C([C@@H]1CCCN(S(=O)(=O)c2ccc(S(=O)(=O)N3CC[C@H](O)C3)cc2)C1)N1CCC(F)(F)CC1 |  |  | 580 | 590 | 
CCC(CC)S(=O)(=O)c1ccc(S(=O)(=O)N2CCC[C@@H](C(=O)N3CCC(F)(F)CC3)C2)cc1 |  |  | 40 | 13 | t1/2 [4]: 8.7 min; t1/2 [7]: 17.1 min
CCN(CC)S(=O)(=O)c1ccc(S(=O)(=O)N2CCC[C@@H](C(=O)N3CCC(OC)CC3)C2)cc1 | 50 | > 10 | 1420 | 140 | 
CCN(CC)S(=O)(=O)c1ccc(S(=O)(=O)N2CCC[C@@H](C(=O)N3CCOCC3)C2)cc1 | 160 | > 10 | 790 | 350 | 
CCN(CC)S(=O)(=O)c1ccc(S(=O)(=O)N2CCC[C@@H](C(=O)N3CCC(O)CC3)C2)cc1 | 230 | > 10 | 4710 | 870 | 
CCN(CC)S(=O)(=O)c1ccc(S(=O)(=O)N2CCC[C@@H](C(=O)N[C@H]3CC[C@H](OC)CC3)C2)cc1 | 2290 | > 10 | 2000 | 1350 | 
CCN(CC)S(=O)(=O)c1ccc(S(=O)(=O)N2CCC[C@@H](C(=O)N3CCC(C(F)(F)F)CC3)C2)cc1 | 110 | > 10 | 370 | 320 | 
O=C([C@@H]1CCCN(S(=O)(=O)c2ccc(S(=O)(=O)C3CC3)cc2)C1)N1CCC(F)(F)CC1 |  |  | 129 | 26 | 
CN(C)S(=O)(=O)c1ccc(S(=O)(=O)N2CCC[C@@H](C(=O)N3CCC(F)(F)CC3)C2)cc1 | 72.4 | > 3 | 560 |  | half-life at 10 µM [4]: 32 min; Activity [12]: Non-Toxic; IC50 [6]: 78.9 nM; half-life at 10 µM [7]: > 60 min; IC50 [9]: > 3000 nM; Activity [13]: Non-Toxic
CP(C)(=O)c1ccc(S(=O)(=O)N2CCC[C@@H](C(=O)N3CCC(F)(F)CC3)C2)cc1 |  |  | > 30000 | > 30000 | 
CCN(CC)S(=O)(=O)c1ccc(S(=O)(=O)N2CCC[C@@H](C(=O)N3CC[C@@H](OC)C3)C2)cc1 | 1070 | > 10 | 11500 | 3910 | 
CCOC(=O)[C@@H]1CCCN(S(=O)(=O)c2ccc(S(=O)(=O)N(CC)CC)cc2)C1 |  |  |  |  | GI50 (MIA PaCa-2 [3]; time 7 day): 600 nM
CCN(CC)S(=O)(=O)c1ccc(S(=O)(=O)N2CCC[C@@H](C(=O)N3CC[C@H](OC)C3)C2)cc1 | 460 | > 10 | 6750 | 2460 | 
CCN(CC)S(=O)(=O)c1ccc(S(=O)(=O)N2CCC[C@@H](C(=O)N[C@@H]3CCOC3)C2)cc1 | 100 | > 10 | 2270 | 750 | 
CCN(CC)C(=O)c1ccc(S(=O)(=O)N2CCC[C@@H](C(=O)N3CCC(F)(F)CC3)C2)cc1 |  |  | 240 | 70 | 
FC(F)(F)c1ccc(/C=C/c2nc(COc3ccc(CCCCn4ccnn4)cc3)co2)cc1 [MUBRITINIB] |  |  |  | 51 | 
CCN(CC)S(=O)(=O)c1ccc(S(=O)(=O)N2CCC[C@@H](C(=O)N[C@H]3CC[C@@H](OC)CC3)C2)cc1 | 590 | > 10 | 2150 | 960 | 
CC(C)NS(=O)(=O)c1ccc(S(=O)(=O)N2CCC[C@@H](C(=O)N3CCC(F)(F)CC3)C2)cc1 |  |  | 470 | 350 | t1/2 [4]: 23.1 min; t1/2 [7]: 19.7 min
CCN(CC)S(=O)(=O)c1ccc(S(=O)(=O)N2CCC[C@@H](C(=O)NC3CCOCC3)C2)cc1 | 1350 | > 10 | 8570 | 3770 | 
